Measured values reported in ChEMBL document CHEMBL4400513, “Aurone derivatives as promising antibacterial agents against resistant Gram-positive pathogens” (Eur J Med Chem, 2019).
Converted amounts (≈) assume the structure as drawn.

Key:
Staphylococcus aureus = assay: Antimicrobial activity against methicillin-resistant Staphylococcus aureus after 18 to 24 hrs in aerobic condition by two-fold serial dilutions method; assay type: functional
Summary of the method: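 Strains grown on LB at 37 °C aerobically, then in Mueller-Hinton broth overnight at 200 rpm and brought to log phase (OD600 ~0.6). About 10^5 bacteria/mL exposed to two-fold serial dilutions 0–500 µM, DMSO 0.2% final as control. Aerobic incubation at 37 °C for 18–24 h; OD600 read; MIC = lowest concentration inhibiting visible growth. n = 3.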

Pseudomonas aeruginosa = assay: Antimicrobial activity against Pseudomonas aeruginosa after 18 to 24 hrs in aerobic condition by two-fold serial dilutions method; assay type: functional
Summary of the method: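 Colonies grown overnight (~16 h) in Mueller-Hinton broth at 37 °C, 200 rpm, diluted 1/100 and grown to log phase (OD600 ~0.6), then diluted to ~10^5 bacteria/mL. Exposed to 0 to 500 µM in 1:2 series (0.2% DMSO final control), aerobic, 37 °C, 18–24 h. OD600 read; MIC = lowest concentration without visible growth; n = 3.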

BEAS-2B = assay: Cytotoxicity against human BEAS2B cells assessed as reduction in cell viability after 48 hrs by Resazurin dye-based assay; details: for IC50: Homo sapiens, BEAS-2B; for Activity: human, beas-2b
Summary of the method: (§1)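 Normal human lung epithelial (BEAS-2B) and lung fibroblast (IMR-90) cells were grown in DMEM with 10% FCS. Cells were seeded at ~10^4/well, grown to confluence (48–72 h), then exposed to increasing concentrations for 48 h at 37 °C, 5% CO2, with 0.2% DMSO as control. Resazurin was added for 4 h and fluorescence read at 530/590 nm. Viability was normalized to DMSO wells and IC50 calculated.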

IMR-90 = assay: Cytotoxicity against human IMR90 cells assessed as reduction in cell viability after 48 hrs by Resazurin dye-based assay; details: for IC50: Homo sapiens, IMR-90, 48 h; for Activity: human, imr-90, 48 h; summary of the method: as §1

| SMILES | MIC (Staphylococcus aureus) [µM] | MIC (Pseudomonas aeruginosa) [µM] | IC50 (BEAS-2B) [µM] | Activity (BEAS-2B) | IC50 (IMR-90) [µM] | Activity (IMR-90) |
| --- | --- | --- | --- | --- | --- | --- |
| O=C1/C(=C/c2cccc(O)c2O)Oc2c(O)cccc21 | 250 (≈ 67.6 µg/mL) | > 500 |  |  |  |  |
| CN1CCN(c2ccc(/C=C3\Oc4cccc(O)c4C3=O)cc2)CC1 | > 500 | > 500 |  |  |  |  |
| O=C1/C(=C/c2ccc(C3CCCCC3)cc2)Oc2cc(O)cc(O)c21 | 7.8 (≈ 2.62 µg/mL) | > 500 | 33 | Dose-dependent effect | 31 | Dose-dependent effect |
| CCCCc1ccc(/C=C2\Oc3cc(OC)cc(OC)c3C2=O)cc1 | > 500 | > 500 |  |  |  |  |
| O=C1/C(=C/c2cccc(O)c2)Oc2cc(O)ccc21 | > 500 | > 500 |  |  |  |  |
| COc1ccc2c(c1)O/C(=C\c1ccc(OC)c(OC)c1)C2=O | > 500 | > 500 |  |  |  |  |
| COc1cc(OC)c2c(c1)O/C(=C\c1ccccc1O)C2=O | > 500 | > 500 |  |  |  |  |
| COc1cc(OC)c2c(c1)O/C(=C\c1ccc(C)cc1C)C2=O | > 500 | > 500 |  |  |  |  |
| CCCCc1ccc(/C=C2\Oc3cc(O)cc(O)c3C2=O)cc1 | 15.6 to 31.2 (≈ 4.84 to 9.7 µg/mL) | > 500 | 90 | Dose-dependent effect | 80 | Dose-dependent effect |
| O=C(O)c1ccc(/C=C2\Oc3c(O)cccc3C2=O)cc1 | > 500 | > 500 |  |  |  |  |
| COc1cccc(OC)c1/C=C1\Oc2cccc(O)c2C1=O | 250 (≈ 74.6 µg/mL) | > 500 |  |  |  |  |
| O=C1/C(=C/c2ccc(O)c(O)c2)Oc2cccc(O)c21 | 125 to 250 (≈ 33.8 to 67.6 µg/mL) | > 500 |  |  |  |  |
| O=C1/C(=C/c2ccccc2)Oc2cccc(O)c21 | > 500 | > 500 |  |  |  |  |
| O=C1/C(=C/c2ccccc2)Oc2c(O)cccc21 | > 500 | > 500 |  |  |  |  |
| O=C1/C(=C/c2ccc(O)cc2)Oc2ccccc21 | > 500 | > 500 |  |  |  |  |
| CN1CCN(c2ccc(/C=C3\Oc4cc(O)ccc4C3=O)cc2)CC1 | > 500 | > 500 |  |  |  |  |

| SMILES | MIC (Staphylococcus aureus) [µM] | MIC (Pseudomonas aeruginosa) [µM] | IC50 (BEAS-2B) [µM] | Activity (BEAS-2B) | IC50 (IMR-90) [µM] | Activity (IMR-90) |
| --- | --- | --- | --- | --- | --- | --- |
| O=C1/C(=C/c2ccc(O)c(O)c2)Oc2c(O)cccc21 | 125 to 250 (≈ 33.8 to 67.6 µg/mL) | > 500 |  |  |  |  |
| CC(C)(C)c1ccc(/C=C2\Oc3cccc(O)c3C2=O)cc1 | > 500 | > 500 |  |  |  |  |
| O=C1/C(=C/c2ccc(O)cc2)Oc2cc(O)ccc21 | > 500 | > 500 |  |  |  |  |
| CCCCc1ccc(/C=C2\Oc3cccc(O)c3C2=O)cc1 | > 500 | > 500 |  |  |  |  |
| O=C1/C(=C/c2ccccc2)Oc2ccccc21 [(Z)-AURONE] | > 500 | > 500 |  |  |  |  |
| O=C1/C(=C/c2cccc(O)c2)Oc2cc(O)cc(O)c21 | 125 to 250 (≈ 33.8 to 67.6 µg/mL) | > 500 |  |  |  |  |
| Cc1ccc(/C=C2\Oc3cccc(O)c3C2=O)c(C)c1 | > 500 | > 500 |  |  |  |  |
| O=C1/C(=C/c2ccc(O)cc2)Oc2cccc(O)c21 | 125 to 250 (≈ 31.8 to 63.6 µg/mL) | > 500 |  |  |  |  |
| O=C1/C(=C/c2ccc(O)cc2)Oc2cc(O)cc(O)c21 | 62.5 to 125 (≈ 16.9 to 33.8 µg/mL) | > 500 |  |  |  |  |
| O=C1/C(=C/c2cc(O)c(O)c(O)c2)Oc2c(O)cccc21 | 125 to 250 (≈ 35.8 to 71.6 µg/mL) | > 500 |  |  |  |  |
| COc1cc(OC)c(/C=C2\Oc3cccc(O)c3C2=O)c(OC)c1 | 250 (≈ 82.1 µg/mL) | > 500 |  |  |  |  |
| CCc1ccc(/C=C2\Oc3cccc(O)c3C2=O)cc1 | 62.5 to 125 (≈ 16.6 to 33.3 µg/mL) | > 500 |  |  |  |  |
| CC(C)c1ccc(/C=C2\Oc3cccc(O)c3C2=O)cc1 | > 500 | > 500 |  |  |  |  |
| O=C1/C(=C/c2ccccc2O)Oc2cc(O)ccc21 | > 500 | > 500 |  |  |  |  |
| COc1ccc(/C=C2\Oc3cc(OC)cc(OC)c3C2=O)c(OC)c1 | > 500 | > 500 |  |  |  |  |
